Target: Albumin (Homo sapiens, UniProt P02768)
Experiment: Binding affinity to first site on human serum albumin by SPR
Summary of the method: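 SPR on a BIACORE 3000 at 25°C. HSA was amine-coupled to a CM5 chip at 40 µg/ml in 10 mM acetate, pH 5.2. Drug was injected from 400 µM to 0.1 µM in twofold dilutions in PBS with 5% DMSO at 50 µl/min, with 30 s association and 30 s dissociation. Responses were reference-subtracted, read 10 s into the injection and DMSO-corrected. Dose-response curves gave KD or fraction of sites occupied.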

Albumin, sequence (P02768 whole entry): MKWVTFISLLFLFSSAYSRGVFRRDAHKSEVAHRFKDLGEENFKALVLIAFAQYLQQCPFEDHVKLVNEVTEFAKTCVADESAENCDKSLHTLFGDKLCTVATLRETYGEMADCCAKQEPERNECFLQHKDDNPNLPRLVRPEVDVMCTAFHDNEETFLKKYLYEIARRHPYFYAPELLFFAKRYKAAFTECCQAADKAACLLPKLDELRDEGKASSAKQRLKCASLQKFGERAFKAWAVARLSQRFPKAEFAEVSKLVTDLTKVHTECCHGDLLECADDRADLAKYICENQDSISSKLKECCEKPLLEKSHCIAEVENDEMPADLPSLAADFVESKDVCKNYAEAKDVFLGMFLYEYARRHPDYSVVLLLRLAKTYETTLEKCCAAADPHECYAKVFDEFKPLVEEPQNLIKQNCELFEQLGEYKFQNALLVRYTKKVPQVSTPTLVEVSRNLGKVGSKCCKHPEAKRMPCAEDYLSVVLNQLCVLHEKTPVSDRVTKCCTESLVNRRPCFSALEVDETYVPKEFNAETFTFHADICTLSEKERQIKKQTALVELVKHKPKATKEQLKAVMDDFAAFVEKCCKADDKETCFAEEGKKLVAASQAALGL

CN(C)c1ccc(O)c2c1C[C@H]1C[C@H]3[C@H](N(C)C)C(=O)C(C(N)=O)C(=O)[C@@]3(O)C(=O)C1C2=O (some centres not stated) [Klinomycin]
Kd: 12 µM

COc1ccc(OC)c(/C=C2\SC(=S)N(C(C(=O)O)c3ccccc3)C2=O)c1 (configuration not stated) [2-[(5Z)-5-[(2,5-dimethoxyphenyl)methylidene]-4-oxo-2-sulfanylidene-3-thiazolidinyl]-2-phenylacetic acid]
Kd: 12 µM
